This is an account of results in ChEMBL document CHEMBL4616602, “Design and biological evaluation of tetrahydropyridine derivatives as novel human GPR119 agonists” (Bioorg Med Chem Lett, 2020).

In brackets after ≈: the same amount, converted by molar mass. Activity calls are given as the source filed them. The rule behind the calls is not given here.

Data set [1] deals with T1, Glucose-dependent insulinotropic receptor (Homo sapiens) (UniProt Q8TDV5).
T1 sequence (whole entry): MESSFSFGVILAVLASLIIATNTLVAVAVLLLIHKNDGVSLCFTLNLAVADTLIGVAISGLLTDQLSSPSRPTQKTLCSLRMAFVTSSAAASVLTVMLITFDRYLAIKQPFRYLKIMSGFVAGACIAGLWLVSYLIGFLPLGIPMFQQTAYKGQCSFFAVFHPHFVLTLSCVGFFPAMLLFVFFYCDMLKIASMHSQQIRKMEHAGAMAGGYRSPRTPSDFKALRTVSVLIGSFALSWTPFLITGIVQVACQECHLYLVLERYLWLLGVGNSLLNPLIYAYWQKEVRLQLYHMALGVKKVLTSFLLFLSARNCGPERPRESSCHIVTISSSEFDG
As to the kind of experiment: Agonist activity at GPR119 (unknown origin) assessed as increase in cAMP level at 10 uM by cAMP HTRF assay relative to oleoylethanolamide. It counts as functional. In a few lines:
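Cell-based GPR119 agonism at a single 10 μM concentration. Response is expressed as percent of the maximal efficacy of the reference agonist oleoylethanolamide (OEA). Values are means.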
On the technique in general: Cyclic AMP is a second messenger, typically raised through Gs and lowered through Gi signalling.

For data set [2], the target named is T2, Glucose-dependent insulinotropic receptor (Homo sapiens, UniProt Q8TDV5).
T2 sequence (Q8TDV5 whole entry): T1 sequence (whole entry)
As to the kind of experiment: Agonist activity at GPR119 (unknown origin) assessed as increase in cAMP level by cAMP HTRF assay. It counts as functional. In a few lines: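 Cell-based GPR119 agonist assay with a top test concentration of 10 μM. EC50 values are reported as means.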

Data set [3] has as its system Mus musculus. Kind of data set: Hypoglycemic activity in C57BL/6 mouse assessed as reduction in blood glucose AUC at 100 mg/kg, po measured after 2 hrs by glucose challenge by OGTT relative to control. The data set is classed as functional. Also on record: scale not given: the % may be the effect or the level left. The procedure, abridged: (§1)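 Normal male C57BL/6J mice received vehicle or compound at 20, 50 or 100 mg/kg, then a glucose challenge of 2 g/kg (10 ml/kg). Blood glucose was followed over 0–120 min and AUC0–120 min calculated. Mean ± SD, n=6, versus vehicle group.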

Data set [4] deals with Mus musculus. As to the kind of experiment: Hypoglycemic activity in C57BL/6 mouse assessed as reduction in blood glucose AUC at 20 and 50 mg/kg, po measured immediately by glucose challenge by OGTT relative to control. The data set is classed as functional. The arrangement: scale not given: the % may be the effect or the level left. In a few lines:
as §1

Data set [5] has as its system Mus musculus. Kind of data set: Hypoglycemic activity in C57BL/6 mouse assessed as reduction in blood glucose AUC at 20 and 50 mg/kg, po measured after 2 hrs by glucose challenge by OGTT relative to control. The data set is classed as functional. The arrangement: scale not given: the % may be the effect or the level left. In a few lines:
as §1

For data set [6], the system named is Mus musculus. Kind of data set: Hypoglycemic activity in C57BL/6 mouse […] model assessed as reduction in blood glucose AUC at 20 mg/kg, po administered for 28 days and measured after 2 hrs on day 28 by glucose challenge by OGTT relative to control. The data set is classed as functional. Also on record: scale not given: the % may be the effect or the level left. The procedure, abridged: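 Diet-induced obese mice were dosed with 20 mg/kg repeatedly for 28 days. On day 28 an OGTT (2 g/kg glucose) was run with blood glucose tracked over 0–120 min and AUC0–120 min derived. Fasting glucose was also taken at day 28. Mean ± SD, n=6, versus vehicle.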

A short description of data set [7]: Toxicity in C57BL/6 mouse […] model assessed as reduction in food intake at 20 mg/kg, po observed for 4 weeks. The data set is classed as organism-based. Particulars: in vivo, 672 h. The procedure, abridged: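 Diet-induced obese mice were treated at 20 mg/kg for 4 weeks, and average food intake was recorded over the treatment period. Mean ± SD, n=6, compared with vehicle.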

Data set [8] relates to Mus musculus. Kind of data set: Antidiabetic activity in C57BL/6 mouse […] model assessed as reduction in body weight gain at 20 mg/kg, po administered for 4 weeks and measured on day 28. The data set is classed as functional, organism-based. The procedure, abridged: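 Diet-induced obese mice were given 20 mg/kg for 4 weeks, with body weight recorded through day 28. Mean ± SD, n=6, versus vehicle group.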

Data set [9] in a line: Solubility of compound. It counts as physicochemical. In a few lines: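 Aqueous solubility (logS and mg/ml) was calculated in silico, not measured experimentally.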

Consider `CC(C)(C)OC(=O)N1CC=C(c2nc(COc3ccc(C(C)(C)C)cc3C(C)(C)C)cs2)CC1`, for which, in data set [1], the Emax amounted to 1.7%.

Take `CCCCCCCC/C=C\CCCCCCCC(=O)NCCO` [OLEOYLETHANOLAMIDE]: the 50% effective concentration (EC50) in data set [2] is 930 nM. Regarding `CC(C)(C)OC(=O)N1CC=C(c2nc(COc3ccc4c(c3)OCO4)cs2)CC1`, the Emax in data set [1] is 11.5%. For `CCc1cnc(N2CCC(c3nc(COc4ccc(-n5cnnn5)cc4)cs3)CC2)nc1` [MBX-2982], the Emax in data set [1] is 113%. Also, the EC50 in [2] was determined as 3.9 nM. Further, the Activity in data set [3] is listed as 29.22%; in [4], 18.47%; in data set [5], 26.72%; in data set [6], 23.61%; in [7] it was “Non-Toxic”. Besides, the result in data set [8] was Active. For the same compound, the concentration in solution in data set [9] (solubility) was 37 µg/mL (≈ 82.5 µM).

Consider `CCc1cnc(N2CC=C(c3nc(COc4ccc(-n5cnnn5)cc4)cs3)CC2)nc1`, for which the Emax in data set [1] turned out to be 110%. Besides, in data set [2], the half-maximal effective concentration (EC50) worked out at 4.9 nM. For the same compound, the Activity in data set [3] is 35.05%; in data set [4] it was 20.11%; in [5], 26.77%; in data set [6], 34.8%; in [7] it was “Non-Toxic”. For the same compound, the result in data set [8] was Active. Moreover, in data set [9], the solubility came to 56 µg/mL (≈ 125 µM). For `CCc1ccc(N2CC=C(c3nc(COc4ccc(S(C)(=O)=O)cc4)cs3)CC2)nc1`, the Emax in [1] came out at 71.5%.

Turning to `CCCC(=O)c1ccc(OCc2csc(C3=CCN(C(=O)OC(C)(C)C)CC3)n2)cc1`, the Emax in data set [1] was found to be 62.5%. Regarding `CC(C)(C)OC(=O)N1CC=C(c2nc(COc3ccc(-n4cnnn4)cc3)cs2)CC1`, the Emax in data set [1] amounted to 95.4%. In addition, the concentration giving a half-maximal response (EC50) in [2] was 113 nM. As for `CCc1cnc(N2CC=C(c3nc(COc4ccc(S(C)(=O)=O)cc4)cs3)CC2)nc1`, in data set [1], the Emax was 105%. The EC50 in data set [2] worked out at 70.5 nM. Turning to `CC(C)(C)OC(=O)N1CC=C(c2nc(CNc3ccc(Cl)c(I)c3)cs2)CC1`, in [1], the Emax was 5.25%. `CC(C)(C)OC(=O)N1CC=C(c2nc(COc3cccc(-n4cnnn4)c3)cs2)CC1`: the Emax in data set [1] was -2.17%. For `CCc1cnc(N2CC=C(c3nc(COc4ccc(-n5cnnn5)cc4Cl)cs3)CC2)nc1`, in [1], the Emax worked out at 109%. Moreover, in data set [2], the EC50 is 10.2 nM. Besides, the Activity in data set [3] is reported as 12.11%. Regarding `COC(=O)c1sccc1NCc1csc(C2=CCN(C(=O)OC(C)(C)C)CC2)n1`, the Emax in data set [1] was 13%. `COc1ccc(-n2cnnn2)cc1OCc1csc(C2=CCN(C(=O)OC(C)(C)C)CC2)n1`: in data set [1], the Emax came out at 8.4%. For the compound `CC(C)(C)OC(=O)N1CC=C(c2nc(CNc3ccc(S(C)(=O)=O)cc3)cs2)CC1`, the Emax in [1] is 26%. As for `COc1ccc(C(C)=O)cc1OCc1csc(C2=CCN(C(=O)OC(C)(C)C)CC2)n1`, the Emax in data set [1] was -5.65%. Regarding `CC(C)(C)OC(=O)N1CC=C(c2nc(COc3ccc(S(C)(=O)=O)cc3)cs2)CC1`, in data set [1], the Emax came out at 78%. Besides, in data set [2], the concentration for a half-maximal effect (EC50) came out at 678 nM. Turning to `CC(C)(C)OC(=O)N1CC=C(c2nc(COc3ccc(Cl)cc3)cs2)CC1`, the Emax in data set [1] was -7.34%. Still for that read-out and setting: the figure for `COc1ccc(NCc2csc(C3=CCN(C(=O)OC(C)(C)C)CC3)n2)c(OC)c1` is -7.44%.

For the compound `COc1ccc(NCc2csc(C3=CCN(C(=O)OC(C)(C)C)CC3)n2)cc1OC`, the Emax in [1] was -6.25%.

For `CC(C)(C)OC(=O)N1CC=C(c2nc(COc3ccc(-n4cnnn4)cc3Cl)cs2)CC1`, the Emax in [1] worked out at 94.4%. Also, the 50% effective concentration (EC50) in data set [2] turned out to be 107 nM.

For `CC(C)(C)OC(=O)N1CC=C(c2nc(CNc3cc(C(F)(F)F)cc(C(F)(F)F)c3)cs2)CC1`, the Emax in data set [1] was -2.16%.

Take `COc1ccc(OCc2csc(C3=CCN(C(=O)OC(C)(C)C)CC3)n2)cc1OC`: in [1], the Emax was determined as 10.7%. As for `CC(C)(C)OC(=O)N1CC=C(c2nc(COc3ccc(C4CCCCC4)cc3)cs2)CC1`, the Emax in data set [1] was 19.7%. For `CCc1ccc(N2CC=C(c3nc(COc4ccc(-n5cnnn5)cc4F)cs3)CC2)nc1`, the Emax in [1] was 89.6%.

For `CC(C)(C)OC(=O)N1CC=C(c2nc(CNc3ccc(-n4cnnn4)cc3)cs2)CC1`, in [1], the Emax worked out at 35.5%.

Turning to `COc1ccc(Br)cc1OCc1csc(C2=CCN(C(=O)OC(C)(C)C)CC2)n1`, in [1], the Emax is -14.2%. Regarding `CCc1cnc(N2CC=C(c3nc(COc4ccc(-n5cnnn5)cc4F)cs3)CC2)nc1`, the Emax in data set [1] worked out at 115%. The EC50 in data set [2] amounted to 8.8 nM. In addition, the Activity in data set [3] was 26.81%; in data set [4], 1.2%; in data set [5], 14.16%. With `CC(C)(C)OC(=O)N1CC=C(c2nc(COc3ccc(-n4cnnn4)cc3F)cs2)CC1`, the Emax in data set [1] came out at 105%. Moreover, in [2], the EC50 was 108 nM.

For the compound `CCc1ccc(N2CC=C(c3nc(COc4ccc(-n5cnnn5)cc4)cs3)CC2)nc1`, the Emax in data set [1] stood at 78.5%. With `CCc1ccc(N2CC=C(c3nc(COc4ccc(-n5cnnn5)cc4Cl)cs3)CC2)nc1`, in data set [1], the Emax is 72.7%. Consider `CC(C)(C)OC(=O)N1CC=C(c2nc(COc3ccc(OC(F)(F)F)cc3)cs2)CC1`, for which the Emax in data set [1] stood at 7.04%.

The Emax is the size of the effect at its maximum, as opposed to the concentration needed. Usually EC50 stands for the midpoint of the concentration-response curve. What is called solubility is the dissolved amount per volume that the medium holds.
